From ChEMBL document CHEMBL4619772 (J Med Chem, 2020)

Legend:
Zaire ebolavirus [1] = experiment: Antiviral activity against Ebola virus 1976 Mayinga infected in African green monkey Vero cells; format: functional, organism-based
[2] = Inhibition of pseudotyped HIV/MARV GP infected in human A549 cells assessed as reduction in virus entry measured after 48 hrs by luciferase reporter gene assay; format: cell-based, Marburgvirus; conditions: Orthomarburgvirus, A549, 48 h
[3] = Inhibition of pseudotyped HIV/EBOV GP infected in human A549 cells assessed as reduction in virus entry measured after 48 hrs by luciferase reporter gene assay; format: cell-based, Ebolavirus; conditions: Orthoebolavirus, A549, 48 h
[4] = Metabolic stability in human pooled plasma assessed as parent compound remaining at 20 uM after 60 mins by HPLC analysis; format: ADME, cell-free; conditions: read-out: Stability
Method in brief: (§1)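 Stability is reported as % of compound remaining after 60 min incubation in plasma or liver microsomes, relative to t0.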

[5] = Selectivity index, ratio of CC50 for human A549 cells to EC50 for HIV/EBOV-GP infected in human A549 cells; format: toxicity, cell-based; conditions: read-out: Ratio CC50/EC50
Method in brief: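 Ratio CC50/EC50. CC50 is A549 cytotoxicity by CellTiter 96 aqueous nonradioactive cell proliferation assay.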

Zaire ebolavirus [6] = experiment: Antiviral activity against Ebola virus 1976 Mayinga infected in human HeLa cells pretreated for 1 hr followed by virus infection measured after 24 hrs by Hoechst staining-based immunofluorescence assay; format: functional, organism-based
A549 [7] = experiment: Inhibition of pseudotyped HIV/MARV GP infected in human A549 cells assessed as reduction in virus entry at 12.5 uM measured after 48 hrs by luciferase reporter gene assay relative to control; format: cell-based; conditions: Marburgvirus
Method in brief: (§2)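 Low-passage A549 cells are infected with HIV-based pseudovirions carrying EBOV or MARV GP and a luciferase reporter, with or without compound at 12.5 μM. […] Toremifene is the positive control.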

A549 [8] = experiment: Inhibition of pseudotyped HIV/EBOV GP infected in human A549 cells assessed as reduction in virus entry at 12.5 uM measured after 48 hrs by luciferase reporter gene assay relative to control; format: cell-based; conditions: Ebolavirus; method in brief: as §2
Marburgvirus [9] = experiment: Antiviral activity against Marburg virus Lake Victoria, 2005 Angola infected in African green monkey Vero cells; format: functional, organism-based, Lake Victoria marburgvirus; conditions: Orthomarburgvirus, Angola2005, Vero
[10] = Metabolic stability in Sprague-Dawley rat pooled plasma assessed as parent compound remaining at 20 uM after 60 mins by HPLC analysis; format: ADME, cell-free; conditions: read-out: Stability; method in brief: as §1
Zaire ebolavirus [11] = experiment: Antiviral activity against Ebola virus 1976 Mayinga infected in African green monkey Vero cells pretreated for 1 hr followed by virus infection measured after 24 hrs by Hoechst staining-based immunofluorescence assay; format: functional, organism-based
[12] = Metabolic stability in Fischer F344 rat liver microsomes assessed as parent compound remaining after 60 mins in presence of NADPH by HPLC analysis; format: ADME, Microsome; conditions: read-out: Stability; method in brief: as §1
[13] = Metabolic stability in human liver microsomes assessed as parent compound remaining after 60 mins in presence of NADPH by HPLC analysis; format: ADME, Microsome; conditions: read-out: Stability; method in brief: as §1
[14] = Selectivity index, ratio of CC50 for African green monkey Vero cells to EC50 for Ebola virus 1976 Mayinga infected in African green monkey Vero cells; format: toxicity; conditions: read-out: Ratio CC50/EC50
[15] = Selectivity index, ratio of CC50 for human HeLa cells to EC50 for Ebola virus 1976 Mayinga in human HeLa cells; format: toxicity, cell-based; conditions: read-out: Ratio CC50/EC50
Marburgvirus [16] = experiment: Antiviral activity against Marburg virus Lake Victoria, 2005 Angola infected in human HeLa cells pretreated for 1 hr followed by virus infection measured after 24 hrs by Hoechst staining-based immunofluorescence assay; format: functional, organism-based, Lake Victoria marburgvirus; conditions: Orthomarburgvirus, Angola2005, HeLa
Cytochrome P450 3A4 [17] = biological target: T1, Cytochrome P450 3A4 (Homo sapiens, UniProt P08684); experiment: Inhibition of recombinant human CYP3A4 expressed in baculovirus infected insect cell microsomes using fluorescent substrate in presence of NADPH by fluorescence assay; format: ADME
T1 sequence (P08684 whole entry): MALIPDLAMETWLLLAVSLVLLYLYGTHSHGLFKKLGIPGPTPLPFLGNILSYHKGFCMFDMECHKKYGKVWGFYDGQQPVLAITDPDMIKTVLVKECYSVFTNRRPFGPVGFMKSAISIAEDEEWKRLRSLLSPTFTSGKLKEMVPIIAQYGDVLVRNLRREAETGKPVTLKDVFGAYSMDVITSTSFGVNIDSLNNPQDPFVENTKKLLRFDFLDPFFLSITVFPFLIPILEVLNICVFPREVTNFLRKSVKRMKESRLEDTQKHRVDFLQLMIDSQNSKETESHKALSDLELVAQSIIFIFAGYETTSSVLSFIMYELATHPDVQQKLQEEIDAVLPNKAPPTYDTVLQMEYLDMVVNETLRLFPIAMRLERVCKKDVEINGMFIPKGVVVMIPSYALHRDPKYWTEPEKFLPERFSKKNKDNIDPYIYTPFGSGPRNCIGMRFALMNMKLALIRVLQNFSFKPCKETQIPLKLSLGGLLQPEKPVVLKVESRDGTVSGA
Method in brief: (§3)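 CYP3A4 inhibition IC50 is determined with 10 μM quinidine as positive inhibitor control, from three replicates; errors are estimated <10%.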

Cytochrome P450 2C9 [18] = biological target: T2, Cytochrome P450 2C9 (Homo sapiens, UniProt P11712); experiment: Inhibition of recombinant human CYP2C9 expressed in baculovirus infected insect cell microsomes using fluorescent substrate in presence of NADPH by fluorescence assay; format: ADME
T2 sequence (P11712 whole entry): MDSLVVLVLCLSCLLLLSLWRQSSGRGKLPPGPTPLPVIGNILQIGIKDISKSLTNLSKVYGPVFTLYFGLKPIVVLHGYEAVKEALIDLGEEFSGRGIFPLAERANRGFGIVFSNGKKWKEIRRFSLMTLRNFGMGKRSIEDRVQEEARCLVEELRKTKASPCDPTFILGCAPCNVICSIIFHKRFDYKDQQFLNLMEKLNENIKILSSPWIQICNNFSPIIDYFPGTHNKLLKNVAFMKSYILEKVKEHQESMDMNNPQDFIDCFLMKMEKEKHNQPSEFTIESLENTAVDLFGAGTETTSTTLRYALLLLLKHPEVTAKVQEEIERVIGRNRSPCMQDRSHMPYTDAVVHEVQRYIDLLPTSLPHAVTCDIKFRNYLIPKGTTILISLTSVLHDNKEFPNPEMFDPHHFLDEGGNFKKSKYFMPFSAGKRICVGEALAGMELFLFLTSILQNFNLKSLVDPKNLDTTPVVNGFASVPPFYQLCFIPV
Method in brief: (§4)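 CYP2C9 inhibition IC50 is determined with 30 μM sulfaphenazole as positive inhibitor control, from three replicates; errors are estimated <10%.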

Cytochrome P450 3A4 [19] = biological target: T1, Cytochrome P450 3A4; experiment: Inhibition of recombinant human CYP3A4 expressed in baculovirus infected insect cell microsomes using vivid DBOMF as substrate preincubated for 10 mins followed by substrate addition and measured after 25 mins in presence of […] by fluorescence assay; format: ADME; method in brief: as §3
Cytochrome P450 2C9 [20] = biological target: T2, Cytochrome P450 2C9; experiment: Inhibition of recombinant human CYP2C9 expressed in baculovirus infected insect cell microsomes using vivid BOMF as substrate preincubated for 10 mins followed by substrate addition and measured after 25 mins in presence of […] by fluorescence assay; format: ADME; method in brief: as §4

| Structure (SMILES) | EC50 (Zaire ebolavirus [1]) | EC50 [2] | EC50 [3] | remaining at 1 h, 20 µM [4] | selectivity ratio [5] | EC50 (Zaire ebolavirus [6]) | inhibition (A549 [7]) | inhibition (A549 [8]) | EC50 (Marburgvirus [9]) | remaining at 1 h, 20 µM [10] | EC50 (Zaire ebolavirus [11]) | remaining at 1 h [12] | remaining at 1 h [13] | selectivity ratio [14] | selectivity ratio [15] | EC50 (Marburgvirus [16]) | IC50 (Cytochrome P450 3A4 [17]) | IC50 (Cytochrome P450 2C9 [18]) | IC50 (Cytochrome P450 3A4 [19]) | IC50 (Cytochrome P450 2C9 [20]) |
| --- | --- | --- | --- | --- | --- | --- | --- | --- | --- | --- | --- | --- | --- | --- | --- | --- | --- | --- | --- | --- |
| COC(=O)c1ccc(NC(=O)c2ccc(CN3CCCCC3)cc2)cc1 | < 10000 nM | 530 nM | 9860 nM | 63% | 15 | > 25000 nM | 90.7% | 74% | < 10000 nM | 78% | 2830 nM | 0% | 54% | 35 | – | – | – | – | – | – |
| CC1CCN(c2ccc(NC(=O)c3ccc(CN4CCOCC4)cc3)cc2C(F)(F)F)CC1 | – | 180 nM | 12 nM | 100% | 2090 | 310 nM | 92.3% | 99.3% | – | 89% | – | 75% | 64% | – | 58 | 820 nM | > 100000 nM | 4980 nM | – | – |
| O=C(Nc1ccc(C23CC4CC(CC(C4)C2)C3)cc1)c1ccc(CN2CCOCC2)cc1 | – | 2790 nM | 18 nM | 86% | 5440 | 830 nM | 72.5% | 99% | – | 86% | – | 57% | 34% | – | 134 | 520 nM | > 100000 nM | 3140 nM | – | – |
| CC(C)(C)c1ccc(NC(=O)c2ccc(CN3CCCCC3)cc2)c(C(C)(C)C)c1 | – | 2340 nM | 480 nM | 85% | 76 | 590 nM | 85% | 99.5% | – | 82% | – | 99% | 17% | – | 227 | 2000 nM | – | – | > 100000 nM | 18600 nM |
| O=C(Nc1ccc(SC(F)(F)F)c(Cl)c1)c1ccc(CN2CCCCC2)cc1 | – | 1610 nM | 1270 nM | 100% | 5 | 1120 nM | 99.8% | 99.9% | – | 88% | – | 94% | 90% | – | 14 | 2400 nM | – | – | 15100 nM | 4490 nM |
